Measured values from ChEMBL document CHEMBL1131019, “Minimal-size, constrained corticotropin-releasing factor agonists with i-(i+3) Glu-Lys and Lys-Glu bridges” (1998).
“And” between values parts separate entries of the source, which are not always exact repeats. Equal values may be shown once. Square brackets hold non-standard residues; d marks the D form. Peptide text beside a SMILES is read from it. Nle = CCCC[C@H](N)C(=O)O

species: Rattus norvegicus; test: In vitro for agonist activity by measuring release of ACTH by rat pituitary cells in culture relative to human Corticotropin-Releasing factor (CRF); type: functional, Pituitary gland cell
How it was run: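 Male Sprague–Dawley rat anterior pituitary cells, collagenase-dissociated, plated at 0.16 × 10⁶ cells/well in 2% FBS medium. After 3 days, washed into 0.1% BSA medium, preincubated 1 h, washed again, then exposed to peptide for 3 h. Medium ACTH measured by radioimmunoassay.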

In order of rising Potency:
1. CCCC[C@H](NC(=O)[C@H](CCC(=O)O)NC(=O)[C@H](CC(C)C)NC(=O)[C@H](CCCC)NC(=O)[C@H](CCC(=O)O)NC(=O)[C@H](CCCN=C(N)N)NC(=O)[C@H](CC(C)C)NC(=O)[C@H](CC(C)C)NC(=O)[C@H](Cc1c[nH]cn1)NC(=O)[C@H](Cc1ccccc1)NC(=O)[C@@H](NC(=O)[C@H](CC(C)C)NC(=O)[C@H](CC(=O)O)NC(=O)[C@H](CC(C)C)NC(C)=O)[C@@H](C)O)C(=O)N[C@@H](C)C(=O)N[C@@H](CCCCN)C(=O)N[C@@H](C)C(=O)N[C@@H](CCC(=O)O)C(=O)N[C@@H](CCC(N)=O)C(=O)N[C@@H](CCC(=O)O)C(=O)N[C@@H](C)C(=O)N[C@@H](CCC(=O)O)C(=O)N[C@@H](CCC(N)=O)C(=O)N[C@@H](C)C(=O)N[C@@H](C)C(=O)N[C@@H](CC(C)C)C(=O)N[C@@H](CC(N)=O)C(=O)N[C@@H](CCCN=C(N)N)C(=O)N[C@@H](CC(C)C)C(=O)N[C@@H](CC(C)C)C(=O)N[C@@H](CC(C)C)C(=O)N[C@@H](CCC(=O)O)C(=O)N[C@@H](CCC(=O)O)C(=O)N[C@@H](C)C(N)=O (Ac-LDLTFHLLRE[Nle]LE[Nle]AKAEQEAEQAALNRLLLEEA-NH2)  0.004
2. CCCC[C@H](NC(=O)[C@H](CCC(=O)O)NC(=O)[C@H](CC(C)C)NC(=O)[C@H](CCCC)NC(=O)[C@H](CCC(=O)O)NC(=O)[C@H](CCCN=C(N)N)NC(=O)[C@H](CC(C)C)NC(=O)[C@H](CC(C)C)NC(=O)[C@H](Cc1c[nH]cn1)NC(=O)[C@@H](Cc1ccccc1)NC(=O)[C@@H](NC(=O)[C@H](CC(C)C)NC(=O)[C@H](CC(=O)O)NC(=O)[C@H](CC(C)C)NC(=O)[C@H](CO)NC(=O)[C@@H](NC(=O)[C@@H]1CCCN1C(=O)[C@@H]1CCCN1C(C)=O)[C@@H](C)CC)[C@@H](C)O)C(=O)N[C@@H](C)C(=O)N[C@@H](CCCCN)C(=O)N[C@@H](C)C(=O)N[C@@H](CCC(=O)O)C(=O)N[C@@H](CCC(N)=O)C(=O)N[C@@H](CCC(=O)O)C(=O)N[C@@H](C)C(=O)N[C@@H](CCC(=O)O)C(=O)N[C@@H](CCC(N)=O)C(=O)N[C@@H](C)C(=O)N[C@@H](C)C(=O)N[C@@H](CC(C)C)C(=O)N[C@@H](CC(N)=O)C(=O)N[C@@H](CCCN=C(N)N)C(=O)N[C@@H](CC(C)C)C(=O)N[C@@H](CC(C)C)C(=O)N[C@@H](CC(C)C)C(=O)N[C@@H](CCC(=O)O)C(=O)N[C@@H](CCC(=O)O)C(=O)N[C@@H](C)C(N)=O  1.3
3. CC[C@H](C)[C@H](NC(=O)[C@H](CO)NC(=O)[C@H](CC(C)C)NC(=O)[C@H](CO)NC(=O)[C@H]1CCCN1C(=O)[C@H](CC(N)=O)NC(=O)[C@@H](N)CC(=O)O)C(=O)N[C@@H](CC(=O)O)C(=O)N[C@@H](CC(C)C)C(=O)N[C@H](C(=O)N[C@@H](Cc1ccccc1)C(=O)N[C@@H](Cc1c[nH]cn1)C(=O)N[C@@H](CC(C)C)C(=O)N[C@@H](CC(C)C)C(=O)N[C@@H](CCCN=C(N)N)C(=O)N[C@H](C(=O)N[C@@H](CC(C)C)C(=O)N[C@@H](CC(C)C)C(=O)N[C@@H](CCC(=O)O)C(=O)N[C@@H](CC(C)C)C(=O)N[C@@H](C)C(=O)N[C@@H](CCCN=C(N)N)C(=O)N[C@H](C(=O)N[C@@H](CCC(N)=O)C(=O)N[C@@H](CO)C(=O)N[C@@H](CCC(N)=O)C(=O)N[C@@H](CCCN=C(N)N)C(=O)N[C@@H](CCC(=O)O)C(=O)N[C@@H](CCCN=C(N)N)C(=O)N[C@@H](C)C(=O)N[C@@H](CCC(=O)O)C(=O)N[C@@H](CCC(N)=O)C(=O)N[C@@H](CC(N)=O)C(=O)N[C@@H](CCCN=C(N)N)C(=O)N[C@H](C(=O)N[C@H](C(=O)N[C@@H](Cc1ccccc1)C(=O)N[C@@H](CC(=O)O)C(=O)N[C@@H](CO)C(=O)N[C@H](C(N)=O)C(C)C)[C@@H](C)CC)[C@@H](C)CC)[C@@H](C)O)[C@@H](C)O)[C@@H](C)O (stereo in doubt; 37)  2.9
4. CC[C@H](C)[C@H](NC(=O)[C@H](CO)NC(=O)[C@H](CC(C)C)NC(=O)[C@H](CO)NC(=O)[C@H]1CCCN1C(=O)[C@H](CC(N)=O)NC(=O)[C@@H](N)CC(=O)O)C(=O)N[C@@H](CC(=O)O)C(=O)N[C@@H](CC(C)C)C(=O)N[C@H](C(=O)N[C@@H](Cc1ccccc1)C(=O)N[C@@H](Cc1c[nH]cn1)C(=O)N[C@@H](CC(C)C)C(=O)N[C@@H](CC(C)C)C(=O)N[C@@H](CCCN=C(N)N)C(=O)N[C@H](C(=O)N[C@@H](CC(C)C)C(=O)N[C@@H](CC(C)C)C(=O)N[C@@H](CCC(=O)O)C(=O)N[C@@H](CC(C)C)C(=O)N[C@@H](C)C(=O)N[C@@H](CCCN=C(N)N)C(=O)N[C@H](C(=O)N[C@@H](CCC(N)=O)C(=O)N[C@@H](CO)C(=O)N[C@@H](CCC(N)=O)C(=O)N[C@@H](CCCN=C(N)N)C(=O)N[C@@H](CCC(=O)O)C(=O)N[C@@H](CCCN=C(N)N)C(=O)N[C@@H](C)C(=O)N[C@@H](CCC(=O)O)C(=O)N[C@@H](CCC(N)=O)C(=O)N[C@@H](CC(N)=O)C(=O)N[C@@H](CCCN=C(N)N)C(=O)N[C@H](C(=O)N[C@H](C(=O)N[C@@H](Cc1ccccc1)C(=O)N[C@@H](CC(=O)O)C(=O)N[C@@H](CO)C(=O)N[C@H](C(N)=O)C(C)C)[C@@H](C)CC)[C@@H](C)CC)[C@@H](C)O)[C@@H](C)O)[C@@H](C)O (stereo in doubt; 36)  3.1

`CCCC[C@H](NC(=O)[C@H](CCCN=C(N)N)NC(=O)[C@H](CC(C)C)NC(=O)[C@H](CC(C)C)NC(=O)[C@H](CCC(=O)O)NC(=O)[C@H](CC(C)C)NC(=O)[C@H](CC(C)C)NC(=O)[C@H](CC(C)C)NC(=O)[C@H](CC(=O)O)NC(=O)[C@@H](NC(=O)[C@H](CO)NC(=O)[C@@H](NC(=O)[C@@H]1CCCN1C(=O)[C@@H]1CCCN1C(=O)CNC(=O)[C@H](CCC(=O)O)NC(=O)[C@@H]1CCCN1)[C@@H](C)CC)[C@@H](C)CC)C(=O)N[C@@H](CCCC)C(=O)N[C@H](C(=O)N[C@@H](CCC(=O)O)C(=O)N[C@H](C(=O)N[C@@H](CCC(=O)O)C(=O)N[C@@H](CCCCN)C(=O)N[C@@H](CCC(N)=O)C(=O)N[C@@H](CCC(=O)O)C(=O)N[C@@H](CCCCN)C(=O)N[C@@H](CCC(=O)O)C(=O)N[C@@H](CCCCN)C(=O)N[C@H](CCC(=O)O)C(=O)N[C@H](CCC(N)=O)C(=O)N[C@H](C)C(=O)N[C@H](CCCCN)C(=O)N[C@H](CC(N)=O)C(=O)N[C@H](CC(N)=O)C(=O)N[C@H](CCCN=C(N)N)C(=O)N[C@H](CC(C)C)C(=O)N[C@H](CC(C)C)C(=O)N[C@H](CC(C)C)C(=O)N[C@H](CC(=O)O)C(=O)N[C@@H](C(=O)N[C@@H](C(N)=O)[C@H](C)CC)[C@H](C)O)[C@@H](C)CC)[C@@H](C)CC` was tested, and the Potency was 0.53 and 0.54.
